pIC50, pKd: −log10 of the molar value. Activity calls are given as the source filed them. The calls are words filed in the database; no cut-off is given here.
Legend:
Homo sapiens [1] = organism: Homo sapiens; assay: Inhibition of full length His-tagged HSP90/GST-tagged Cdc37 (unknown origin) interaction at 100 uM after 1 hr by HTRF assay relative to control
In short: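 HTRF assay using His-tagged full-length Hsp90 and GST-tagged Cdc37 M, each 250 nM final, in PBS with an extra 400 mM KF, pH 7.4. Compound incubated 1 h at 37 °C. Anti-GST-Cryptate and anti-6His-XL665 then added, 0.5 h at 37 °C. Ex 320 nm; ratio = (665/620 nm) × 10000. No-compound negative control and reagent-only blank.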

[2] = Inhibition of full length His-tagged HSP90/GST-tagged Cdc37 (unknown origin) interaction after 1 hr by HTRF assay; design: species or system Homo sapiens
In short: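 Final 250 nM each of His-Hsp90 (full length) and GST-Cdc37 M in PBS with extra 400 mM KF, pH 7.4. Compound added (300 μM to 1.23 μM, three-fold steps), 1 h at 37 °C. Anti-GST-cryptate and anti-6His-XL665 added, 0.5 h at 37 °C. TR-FRET read at ex 320 nm, em 665/620 nm, ratio ×10000. No-compound and reagent-only controls included.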

MCF7 [3] = assay: Antiproliferative activity against human MCF7 cells after 72 hrs by MTT assay; type: functional, cell-based; conditions: MCF7, 72 h
In short: (§1)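 Cells seeded at 10000/well and left 24 h, then exposed to compounds in DMSO (200 μM down to 0.823 μM, three-fold steps) for 72 h at 37 °C. Viability was read by MTT (5 mg/mL in PBS) with formazan dissolved in DMSO, OD at 490 nm. IC50 was taken from parallel experiments as mean ± SD. Media: MCF-7 in MEM, SKBR-3 in RPMI-1640, A549 in F12K, each with 10% FCS.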

SK-BR-3 [4] = assay: Antiproliferative activity against human SKBR3 cells after 72 hrs by MTT assay; type: functional, cell-based; conditions: SK-BR-3, 72 h; in short: as §1
A549 [5] = assay: Antiproliferative activity against human A549 cells after 72 hrs by MTT assay; type: functional, cell-based; conditions: A549, 72 h; in short: as §1
Heat shock protein HSP90 [6] = biological target: T1, Heat shock protein HSP90 (Homo sapiens, UniProt P07900+P08238); assay: Inhibition of N-terminal GST-tagged HSP90 ATPase activity (unknown origin) expressed in Escherichia coli at 100 uM after 1 hr in presence of ATP by spectrophotometric assay relative to control
In short: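 ADP Hunter Plus ADP-detection kit. Compound at 100 μM final in 15 mM HEPES, 20 mM NaCl, 1 mM EDTA, 10 mM MgCl2, 0.02% Tween20, pH 7.4. Mixed in equal volumes with Hsp90 (5 μM) and ATP (100 μM), 1 h at 37 °C. Detection reagents A and B added, 30 min at room temperature; ex 540/em 620 nm. Protein-free background; no-ligand wells set as 100% activity.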

Heat shock protein HSP90 [7] = biological target: T1, Heat shock protein HSP90; assay: Inhibition of GA-FITC binding to N-terminal GST-tagged HSP90 (unknown origin) expressed in Escherichia coli at 100 uM after 30 mins fluorescence polarization assay relative to control
Heat shock protein HSP90 [8] = biological target: T1, Heat shock protein HSP90; assay: Binding affinity to N-terminal GST-tagged HSP90 (unknown origin) expressed in Escherichia coli by biolayer interferometry analysis
Homo sapiens [9] = organism: Homo sapiens; assay: Inhibition of full length His-tagged HSP90/GST-tagged Cdc37 (unknown origin) interaction at 10 uM after 1 hr by HTRF assay relative to control
MCF7 [10] = assay: Antiproliferative activity against human MCF7 cells at 10 uM after 72 hrs by MTT assay relative to control; type: functional
SK-BR-3 [11] = assay: Antiproliferative activity against human SKBR3 cells at 10 uM after 72 hrs by MTT assay relative to control; type: functional
A549 [12] = assay: Antiproliferative activity against human A549 cells at 10 uM after 72 hrs by MTT assay relative to control; type: functional
Homo sapiens [13] = organism: Homo sapiens; assay: Inhibition of N-terminal GST-tagged HSP90/Cdc37 (unknown origin) interaction expressed in Escherichia coli at 20 uM preincubated with Cdc37 for 1 hr followed by addition to HSP90 by GST-pull down assay
In short: (§2)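 Pull-down with 10 μg GST-Hsp90 N-terminal domain immobilised as bait on glutathione resin spin columns. Compound incubated with Cdc37 for 1 h at 37 °C, then added to the columns. Loading buffer 25 mM Tris, 0.15 M NaCl, pH 7.2; elution with extra 10 mM reduced glutathione; spins 1 min at 1,000 × g, 4 °C. Eluate analysed by SDS-PAGE and anti-GST/anti-His western blot.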

Homo sapiens [14] = organism: Homo sapiens; assay: Inhibition of HSP90/Cdc37 protein-protein interaction in human SKBR3 cells assessed as decrease in Akt level after 24 hrs by Western blot analysis; type: cell-based
In short: (§3)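 SKBR-3 cells treated with compound at 1, 10 and 50 μM for 24 h. After a PBS rinse and trypsinisation, cells lysed in Tris-HCl pH 7.5 buffer with NaCl, EDTA, NP-40, PMSF, NaF and DTT; lysate spun 12000 rpm, 10 min, 4 °C. Protein by BCA, equal loads on SDS-PAGE. Probed for Hsp90, Akt, Cdk4, β-actin; DyLight 800 secondary, infrared imaging.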

Homo sapiens [15] = organism: Homo sapiens; assay: Inhibition of HSP90/Cdc37 protein-protein interaction in human SKBR3 cells assessed as decrease in CDK4 level after 24 hrs by Western blot analysis; type: cell-based; in short: as §3
SK-BR-3 [16] = assay: Effect on HSP90 level in human SKBR3 cells at 1 to 50 uM after 24 hrs by Western blot analysis; type: functional, cell-based; in short: as §3
Homo sapiens [17] = organism: Homo sapiens; assay: Inhibition of N-terminal GST-tagged HSP90/Cdc37 (unknown origin) interaction expressed in Escherichia coli preincubated with Cdc37 for 1 hr followed by addition to HSP90 by GST-pull down assay; in short: as §2

Row | Structure (SMILES) | inhibition (Homo sapiens [1]) | pIC50 [2] | pIC50 (MCF7 [3]) | pIC50 (SK-BR-3 [4]) | pIC50 (A549 [5]) | further results
1 | COc1ccc(CCNc2cc(N3CCN(CCO)CC3)ccc2[N+](=O)[O-])cc1OC | 30.7% | 3.53 | < 4.00 | 4.07 | < 4.00 | 
2 | CC.COc1ccc(NC(=O)C2=C(C)Nc3nc(CCCO)nn3[C@H]2c2ccc(OC)c(OC)c2)cc1 | 36.6% | 3.81 | < 4.00 | < 4.00 | < 4.00 | inhibition (Heat shock protein HSP90 [6]): 45.7%; inhibition (Heat shock protein HSP90 [7]): inactive; Kd (Heat shock protein HSP90 [8]): > 100 µM
3 | CC1=C(O)C(=O)C=C2C1=CC=C1[C@@]2(C)CC[C@@]2(C)[C@@H]3C[C@](C)(C(=O)O)CC[C@]3(C)CC[C@]12C [CELASTROL] | 92.3% |  |  |  |  | inhibition (Homo sapiens [9]): 79.3%; Activity (MCF7 [10]): 98.62%; Activity (SK-BR-3 [11]): 97.62%; Activity (A549 [12]): 95.43%; inhibition (Homo sapiens [13]): Active; inhibition (Homo sapiens [14]): Dose-dependent effect; inhibition (Homo sapiens [15]): Dose-dependent effect; Activity (SK-BR-3 [16]): inactive
4 | Cn1nccc1NS(=O)(=O)c1ccc(NC(=O)CCC(=O)Nc2ccc(S(=O)(=O)Nc3ccnn3C)cc2)cc1 | 79.4% | 4.56 to 4.57 | 4.58 | 4.83 | 4.42 | pKd (Heat shock protein HSP90 [8]): 4.39 to 4.40; inhibition (Homo sapiens [17]): Dose-dependent effect; inhibition (Homo sapiens [14]): Dose-dependent effect; inhibition (Homo sapiens [15]): Dose-dependent effect; Activity (SK-BR-3 [16]): inactive
5 | Cc1cc(NS(=O)(=O)c2ccc(NC(=O)CCCC(=O)Nc3ccc(S(=O)(=O)Nc4cc(C)on4)cc3)cc2)no1 | 59.3% | 4.11 | 4.17 | 4.23 | 4.12 | inhibition (Heat shock protein HSP90 [6]): < 10%; inhibition (Heat shock protein HSP90 [7]): inactive; Kd (Heat shock protein HSP90 [8]): 80.4 µM; inhibition (Homo sapiens [17]): Dose-dependent effect
6 | CS(=O)(=O)N(CC(=O)N/N=C/c1ccc(OCC(=O)Nc2ccc(F)cc2)cc1)c1ccc(Cl)c(Cl)c1 | < 10% |  |  |  |  | 
7 | CC(=O)Nc1ccc(C(=O)OCCOC(=O)C2=C(C)NC(C)=C(C(=O)OCCNC(=O)c3ccccc3O)[C@H]2c2cccc([N+](=O)[O-])c2)cc1 | < 10% |  |  |  |  | 
8 | CCOC(=O)c1c(C)n(Cc2ccccc2)c2ccc(OC[C@H](O)CN3CCN(CCO)CC3)cc12 | < 10% |  |  |  |  | 
9 | COc1ccc(-c2c(C)oc3cc(OCCN4CCN(CCO)CC4)ccc3c2=O)cc1OC | < 10% |  |  |  |  | 
10 | O=C(CCC(=O)Nc1ccc(S(=O)(=O)Nc2ccccn2)cc1)Nc1ccc(S(=O)(=O)Nc2ccccn2)cc1 | < 10% |  |  |  |  | 
11 | O=C(CCC(=O)Nc1ccc(S(=O)(=O)Nc2ncccn2)cc1)Nc1ccc(S(=O)(=O)Nc2ncccn2)cc1 | < 10% |  |  |  |  | 
12 | O[C@H](COc1ccc(OC[C@H](O)CN2CCN(c3cccc(Cl)c3)CC2)cc1)CN1CCN(c2cccc(Cl)c2)CC1 | 47.6% | 3.89 | 4.05 | < 4.00 | < 4.00 | 
13 | C[C@H](O)c1ccc(-c2ccc(CNCCCSc3nnnn3-c3ccccc3)o2)cc1 | < 10% |  |  |  |  | 
14 | CO[C@H]1/C=C\C=C(/C)C(=O)NC2=CC(=O)C(NCCN(C)C)=C(C[C@@H](C)C[C@H](OC)[C@H](O)[C@@H](C)/C=C(\C)[C@@H]1OC(N)=O)C2=O (stereo in doubt) |  |  |  |  |  | inhibition (Homo sapiens [9]): inactive
15 | Cc1cc(C)c(NS(=O)(=O)c2ccc(NC(=O)CCCCC(=O)Nc3ccc(S(=O)(=O)Nc4c(C)cc(C)cc4C)cc3)cc2)c(C)c1 | 21.5% |  |  |  |  | 
16 | CC1=C(C(=O)OCCNC(=O)c2ccc(O)cc2)[C@@H](c2cccc([N+](=O)[O-])c2)C(C(=O)OCCNC(=O)c2ccccc2O)=C(C)N1 | < 10% |  |  |  |  | 

Source: ChEMBL document CHEMBL4138078, “Structure-based virtual screening and optimization of modulators targeting Hsp90-Cdc37 interaction” (Eur J Med Chem, 2017)
